From ChEMBL document CHEMBL1955766, “Structure guided development of novel thymidine mimetics targeting Pseudomonas aeruginosa thymidylate kinase: from hit to lead generation” (J Med Chem, 2012)

Legend:
Pseudomonas aeruginosa [1] = test: Antibacterial activity against Pseudomonas aeruginosa PAO1; assay type: functional
Pseudomonas aeruginosa [2] = test: Antibacterial activity against […], MexXY, MeyZ efflux pump- knock out Pseudomonas aeruginosa PAO280; assay type: functional
[3] = Inhibition of Pseudomonas aeruginosa thymidylate kinase expressed in Escherichia coli BL21 (DE3) cells assessed as phosphorylation of dTMP to dTDP after 20 mins by spectrophotometric analysis
How it was run: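 PaTMK from pET15b in E. coli BL21 DE3, purified by HisTrap and Superdex 200, used at 40 nM. dTDP formation was coupled via PK/LDH/NDP kinase to NADH oxidation (A340) over 20 min at 25 °C.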

[4] = Selectivity ratio of IC50 for human thymidylate kinase to IC50 for Pseudomonas aeruginosa thymidylate kinase
How it was run: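 Compound tested at 0.39–200 μM. Reaction 2 min at room temperature, then ADP detection reagents 30 min. Fluorescence read at ex 485/em 535 nm, corrected using 5 μM ADP interference controls and no-enzyme controls. Result is the ratio against the PaTMK coupled-assay IC50.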

[5] = target: T1, Thymidylate kinase (Homo sapiens) (UniProt P23919); test: Inhibition of human thymidylate kinase using dTMP as substrate at 200 uM after 30 mins by fluorescence analysis
T1 sequence (whole entry): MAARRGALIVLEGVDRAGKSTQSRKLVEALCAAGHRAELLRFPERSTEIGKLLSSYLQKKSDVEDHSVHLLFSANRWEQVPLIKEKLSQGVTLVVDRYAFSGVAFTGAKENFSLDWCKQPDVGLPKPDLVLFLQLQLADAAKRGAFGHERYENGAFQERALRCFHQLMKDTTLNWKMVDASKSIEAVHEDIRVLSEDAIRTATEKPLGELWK
How it was run: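 Inhibitor range 0.39–200 μM. Reaction runs 2 min at room temperature, then ADP-detection reagents for 30 min. Read-out is fluorescence at ex 485/em 535 nm. Percent inhibition is corrected using no-enzyme and 5 μM ADP interference controls.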

Thymidylate kinase = target: T2, Thymidylate kinase (Homo sapiens, UniProt P23919); test: Inhibition of human thymidylate kinase using dTMP as substrate after 30 mins by fluorescence analysis
T2 sequence (P23919 whole entry): T1 sequence (whole entry)

SMILES	MIC (Pseudomonas aeruginosa [1]) [mg/L]	MIC (Pseudomonas aeruginosa [2]) [mg/L]	IC50 [3] [µM]	Ratio IC50 [4]	inhibition [5] [%]	IC50 (Thymidylate kinase) [µM]
Cn1c(=O)[nH]c2ncc(-c3cccc(C(=O)NCCCC4CCCC4)c3)cc21	> 256	> 256	0.81	–	–	–
Cn1c(=O)[nH]c2ncc(-c3cccc(N)c3)cc21	> 256	> 256	63	–	–	–
Cn1c(=O)[nH]c2ncc(-c3cccc(C(=O)NCCc4nc5ccccc5[nH]4)c3)cc21	> 256	> 256	3	–	–	–
Cl.Cn1c(=O)[nH]c2ncc(-c3ccc(CN)cc3)cc21	> 256	> 256	4.9	–	–	–
CNC(=O)c1cccc(-c2cnc3[nH]c(=O)n(C)c3c2)c1	> 256	> 256	2.2	–	–	–
COC(=O)c1ccccc1CCCNC(=O)c1cccc(-c2cnc3[nH]c(=O)n(C)c3c2)c1	> 256	> 256	0.37	–	–	–
Cn1c(=O)[nH]c2ncc(-c3cccc(C(=O)NCCc4ccccc4)c3)cc21	> 256	> 256	2.9	–	–	–
Cn1c(=O)[nH]c2ncc(-c3cccc(C(=O)NCC(Cc4ccccc4)C(=O)O)c3)cc21 (racemic)	> 256	> 256	0.25	–	–	–
Cn1c(=O)[nH]c2ncc(-c3ccc(C(N)=O)cc3)cc21	> 256	> 256	> 200	–	–	–
Cl.Cn1c(=O)[nH]c2ncc(-c3cccc(CN)c3)cc21	> 256	> 256	> 200	–	–	–
Cn1c(=O)[nH]c2ncc(-c3cccc(O)c3)cc21	> 256	> 256	11	–	–	–
Cn1c(=O)[nH]c2ncc(-c3cccc(C(=O)NCCCc4cccnc4)c3)cc21	> 256	> 256	0.51	–	–	–
Cn1c(=O)[nH]c2ncc(-c3ccc(O)cc3)cc21	> 256	> 256	21	–	–	–
CN(C)C(=O)c1cccc(-c2cnc3[nH]c(=O)n(C)c3c2)c1	> 256	> 256	104	–	–	–
Cn1c(=O)[nH]c2ncc(-c3cccc(C(=O)NCCCc4ccc(C(=O)O)cc4)c3)cc21	> 256	> 256	2.7	–	–	–
Cn1c(=O)[nH]c2ncc(-c3cccc(C(=O)NCC(=O)O)c3)cc21	> 256	> 256	0.88	–	–	–
Cn1c(=O)[nH]c2ncc(-c3cccc(F)c3)cc21	> 256	> 256	> 200	–	–	–
Cn1c(=O)[nH]c2ncc(-c3cccc(S(N)(=O)=O)c3)cc21	> 256	> 256	> 200	–	–	–
CC(NC(=O)c1cccc(-c2cnc3[nH]c(=O)n(C)c3c2)c1)C(=O)O (configuration not stated)	> 256	> 256	5	–	–	–
Cn1c(=O)[nH]c2ncc(-c3cccc(C(=O)NCCCc4ccc(C(F)(F)F)cc4)c3)cc21	> 256	> 256	0.16	> 1000	55	124
Cn1c(=O)[nH]c2ncc(-c3cccc(C(=O)NCCCc4ccccc4C(=O)O)c3)cc21	> 256	> 256	2	–	–	–
Cn1c(=O)[nH]c2ncc(-c3cccc(C(=O)NCCCc4c[nH]c5ccccc45)c3)cc21	> 256	> 256	0.2	–	–	–
Cn1c(=O)[nH]c2ncc(-c3cccc(C(=O)NCCc4c[nH]cn4)c3)cc21	> 256	> 256	2.3	–	–	–
Cn1c(=O)[nH]c2ncc(-c3cccc(C(=O)NCC(N)=O)c3)cc21	> 256	> 256	0.88	–	–	–

SMILES	MIC (Pseudomonas aeruginosa [1]) [mg/L]	MIC (Pseudomonas aeruginosa [2]) [mg/L]	IC50 [3] [µM]	Ratio IC50 [4]	inhibition [5] [%]	IC50 (Thymidylate kinase) [µM]
Cn1c(=O)[nH]c2ncc(-c3cccc(C(=O)NCCCc4c[nH]cn4)c3)cc21	> 256	> 256	0.99	–	–	–
Cn1c(=O)[nH]c2ncc(-c3cccc(C(=O)NCc4ccccn4)c3)cc21	> 256	> 256	6.2	–	–	–
Cn1c(=O)[nH]c2ncc(-c3cccc(CO)c3)cc21	> 256	> 256	37	–	–	–
Cn1c(=O)[nH]c2ncc(-c3ccccc3)cc21	> 256	> 256	–	–	17	> 200
Cn1c(=O)[nH]c2ncc(-c3cccc(C(=O)NCCO)c3)cc21	> 256	> 256	2.6	–	–	–
Cn1c(=O)[nH]c2ncc(-c3cccnc3)cc21	> 256	> 256	66	–	–	–
Cn1c(=O)[nH]c2ncc(-c3cccc(C(=O)NCCCc4cccc(C(=O)O)c4)c3)cc21	> 256	> 256	2.4	–	–	–
Cn1c(=O)[nH]c2ncc(-c3cccc(C(=O)NCCS(=O)(=O)O)c3)cc21	> 256	> 256	1.3	–	–	–
Cn1c(=O)[nH]c2ncc(-c3cccc(C(=O)NCc4ccccc4)c3)cc21	> 256	> 256	1	–	–	–
Cl.Cn1c(=O)[nH]c2ncc(-c3cccc(C(=O)NCCCc4cccc(CN)c4)c3)cc21	> 256	> 256	2.2	–	–	–
Cl.Cn1c(=O)[nH]c2ncc(-c3cccc(C(=O)NCCN)c3)cc21	> 256	> 256	3.2	–	–	–
CC(=O)c1cccc(-c2cnc3[nH]c(=O)n(C)c3c2)c1	> 256	> 256	13	–	–	–
Cn1c(=O)[nH]c2ncc(-c3ccncc3)cc21	> 256	> 256	152	–	–	–
Cn1c(=O)[nH]c2ncc(-c3cccc(C#N)c3)cc21	> 256	> 256	> 200	–	–	–
Cl.Cn1c(=O)[nH]c2ncc(-c3cccc(C(=O)NCCCc4ccc(CN)cc4)c3)cc21	> 256	> 256	3.2	–	–	–
Cn1c(=O)[nH]c2ncc(-c3cccc(C(=O)NCCc4ccncc4)c3)cc21	> 256	> 256	2	–	–	–
Cn1c(=O)[nH]c2ncc(-c3cccc(C(=O)NCc4nc5ccccc5[nH]4)c3)cc21	> 256	> 256	68	–	–	–
Cn1c(=O)[nH]c2ncc(-c3cccc(C(=O)NCCCN4CCOCC4)c3)cc21	> 256	> 256	5.8	–	–	–
Cn1c(=O)[nH]c2ncc(-c3cccc(C(=O)NCCC(=O)O)c3)cc21	> 256	> 256	2.6	–	–	–
Cn1c(=O)[nH]c2ncc(-c3cccc(C(=O)NCC#N)c3)cc21	> 256	> 256	2.1	–	–	–
Cn1c(=O)[nH]c2ncc(-c3cncnc3)cc21	> 256	> 256	> 200	–	–	–
CC(=O)Nc1cccc(-c2cnc3[nH]c(=O)n(C)c3c2)c1	> 256	> 256	3.4	–	–	–
Cn1c(=O)[nH]c2ncc(-c3cccc(C(=O)NC(CCc4ccccc4)C(=O)O)c3)cc21 (racemic)	> 256	> 256	12	–	–	–
Cc1cn([C@H]2C[C@H](O)[C@@H](CF)O2)c(=O)[nH]c1=O	> 256	> 256	–	–	–	–
